How the values were obtained:
Homo sapiens = species: Homo sapiens; assay: Selectivity ratio of IC50 for human CHK1 to IC50 for human CHK2
[1] = biological target: T1, Serine/threonine-protein kinase Chk1 (Homo sapiens, UniProt O14757); assay: Inhibition of human CHK1 using STK1 as substrate after 10 mins by HTRF assay
T1 sequence (O14757 whole entry): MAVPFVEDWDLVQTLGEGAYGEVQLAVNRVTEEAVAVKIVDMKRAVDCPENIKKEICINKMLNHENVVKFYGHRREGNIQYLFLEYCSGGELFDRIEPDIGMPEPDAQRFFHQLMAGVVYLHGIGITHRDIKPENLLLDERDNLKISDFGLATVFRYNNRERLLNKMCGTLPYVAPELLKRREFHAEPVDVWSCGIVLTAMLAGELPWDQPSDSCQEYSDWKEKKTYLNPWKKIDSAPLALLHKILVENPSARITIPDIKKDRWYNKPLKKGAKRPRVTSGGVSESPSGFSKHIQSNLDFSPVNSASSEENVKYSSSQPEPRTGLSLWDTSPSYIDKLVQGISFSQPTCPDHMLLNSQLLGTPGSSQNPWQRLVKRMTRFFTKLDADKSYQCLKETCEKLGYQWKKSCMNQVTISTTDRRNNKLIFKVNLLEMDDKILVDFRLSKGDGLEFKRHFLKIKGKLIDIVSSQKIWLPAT
Procedure, shortened: (§1)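 Human Chk1 or Chk2 was incubated with test agent over a concentration range (final DMSO 0.2%) and STK1 substrate (50 nM for Chk1, 1 µM for Chk2) in 50 mM HEPES pH 7.0 with 5 mM MgCl2 and 1 mM DTT. The reaction was started with 100 µM ATP and ran 10 min at 30 °C. It was stopped with EDTA containing Sa-XL665 and Eu(K) antibody, then held 1 h at room temperature. TR-FRET 665/620 ratio was read, minus the negative control. IC50s are means of at least three independent experiments, each in duplicate.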

[2] = biological target: Serine/threonine-protein kinase Chk2 (Homo sapiens, UniProt O96017); assay: Inhibition of human Chk2 using STK1 as substrate after 10 mins by HTRF assay; procedure, shortened: as §1
Serine/threonine-protein kinase Chk2, sequence (O96017 whole entry): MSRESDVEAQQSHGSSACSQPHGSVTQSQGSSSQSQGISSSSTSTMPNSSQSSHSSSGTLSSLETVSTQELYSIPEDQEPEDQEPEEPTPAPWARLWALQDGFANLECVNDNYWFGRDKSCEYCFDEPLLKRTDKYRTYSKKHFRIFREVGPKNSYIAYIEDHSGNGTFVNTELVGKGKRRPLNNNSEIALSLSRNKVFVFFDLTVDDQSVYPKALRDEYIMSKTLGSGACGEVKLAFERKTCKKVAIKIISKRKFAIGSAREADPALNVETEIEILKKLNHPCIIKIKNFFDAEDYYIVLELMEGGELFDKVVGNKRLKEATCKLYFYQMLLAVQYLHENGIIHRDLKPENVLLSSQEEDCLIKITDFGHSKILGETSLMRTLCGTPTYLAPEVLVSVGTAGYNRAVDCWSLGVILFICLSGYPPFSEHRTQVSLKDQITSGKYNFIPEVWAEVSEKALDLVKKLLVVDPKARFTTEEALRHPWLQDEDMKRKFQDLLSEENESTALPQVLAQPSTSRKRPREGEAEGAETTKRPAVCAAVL

Ratio IC50 (Homo sapiens)	IC50 [1]	IC50 [2]	SMILES
> 36	> 10000 nM	277 nM	CCOC(=O)CCNC1=NC(=O)/C(=C2\CCNC(=O)c3[nH]c(-c4ccccc4)cc32)N1
4			NC1=N/C(=C2/CCNC(=O)c3[nH]ccc32)C(=O)N1
29	234 nM		Nc1nc(C2=C3C(=Nc4ccccc43)C(=O)NCC2)c(O)[nH]1
66	1310 nM	20 nM	NC1=NC(=O)/C(=C2\CCNC(=O)c3[nH]c(-c4ccccc4)cc32)N1
> 7	> 10000 nM	1530 nM	O=C1N=C(NC2CCCCC2)N/C1=C1/CCNC(=O)c2[nH]c(-c3ccccc3)cc21
> 64	> 10000 nM	156 nM	CCCNC1=NC(=O)/C(=C2\CCNC(=O)c3[nH]c(-c4ccccc4)cc32)N1
32	905 nM	28 nM	O=C1N=C(NCc2ccccc2)N/C1=C1/CCNC(=O)c2[nH]c(-c3ccccc3)cc21
> 17	> 10000 nM	588 nM	COc1ccc(CNC2=NC(=O)/C(=C3\CCNC(=O)c4[nH]c(-c5ccccc5)cc43)N2)cc1
38	6560 nM	171 nM	CNC1=NC(=O)/C(=C2\CCNC(=O)c3[nH]c(-c4ccccc4)cc32)N1
111	1550 nM	14 nM	COc1ccc(-c2cc3c([nH]2)C(=O)NCC/C3=C2/NC(N)=NC2=O)cc1OC
62	867 nM	14 nM	COc1ccc(-c2cc3c([nH]2)C(=O)NCC/C3=C2/NC(N)=NC2=O)cc1
